Experimental data from ChEMBL document CHEMBL4390653, “Potential anti-herpes and cytotoxic action of novel semisynthetic digitoxigenin-derivatives” (Eur J Med Chem, 2019).

Legend:
[1] = Cytotoxicity against human HGF cells assessed as inhibition of cell viability after 48 hrs by SRB assay; format: cell-based
Outline: (§1)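 Cells seeded at 2.5 × 10^4 per well and exposed to a concentration range for 48 h, then SRB total-protein stain. PC3 grown in phenol-red-free DMEM with 1% glutamine; LNCaP in phenol-red-free RPMI 1640 with glutamine and non-essential amino acids. HCT-8 and H460 in RPMI 1640. MRC-5 (plus glutamine and non-essential amino acids) and primary gingival fibroblasts in DMEM. All media had 10% FBS, 37 °C, 5% CO2. Paclitaxel was the reference. IC50 versus untreated controls by nonlinear regression, three independent experiments.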

PC-3 = assay: Cytotoxicity against human PC3 cells assessed as inhibition of cell viability after 48 hrs by SRB assay; format: functional, cell-based; settings: PC-3, 48 h; outline: as §1
Human alphaherpesvirus 1 [2] = assay: Antiviral activity against acyclovir-sensitive Herpes simplex virus 1 KOS infected in African green monkey Vero cells assessed as inhibition of viral replication after 48 hrs by naphthol blue-black staining-based plaque reduction assay; format: functional, organism-based; settings: Human alphaherpesvirus 1, strain KOS
Outline: (§2)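 Vero cells in MEM with 10% FBS, 37 °C, 5% CO2. Confluent monolayers (2.5 × 10^5 cells/well) infected with about 100 PFU for 1 h at 37 °C. Non-cytotoxic concentrations were added after infection. Cells were then PBS-washed and overlaid with MEM plus 1.5% carboxymethylcellulose, with or without compound, for 48 h. Fixed, naphthol blue-black stained, plaques counted under a stereomicroscope. IC50 versus untreated controls by nonlinear regression; mean of three independent experiments.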

[3] = Selectivity index, ratio of Cytotoxicity against African green monkey Vero cells assessed as reduction in cell viability after 48 hrs by SRB assay to Antiviral activity against Herpes simplex virus 2-333 infected in African green monkey Vero cells assessed as inhibition of viral replication after 48 hrs by naphthol blue-black staining-based plaque reduction assay; format: toxicity; settings: Vero cells infected with HSV-2 333, read-out: Ratio CC50/IC50
Outline: (§3)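 Selectivity index = CC50 in Vero cells (SRB, 48 h) divided by plaque-reduction IC50 for the same virus strain.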

[4] = (§4) Selectivity index, ratio of Cytotoxicity against African green monkey Vero cells assessed as reduction in cell viability after 48 hrs by SRB assay to Antiviral activity against acyclovir-sensitive Herpes simplex virus 1 KOS infected in African green monkey Vero cells assessed as inhibition of viral replication after 48 hrs by naphthol blue-black staining-based plaque reduction assay; format: toxicity; settings: Vero cells infected with HSV-1 KOS, read-out: Ratio CC50/IC50; outline: as §3
[5] = Inhibition of porcine cortex Na+/K+-ATPase alpha1/2/3 subunit using ATP as substrate preincubated for 30 mins followed by substrate addition and measured after 30 mins by malachite green reagent-based assay; parameters: species or system Sus scrofa
Human alphaherpesvirus 1 [6] = assay: Antiviral activity against acyclovir-resistant Herpes simplex virus 1 29-R infected in African green monkey Vero cells assessed as inhibition of viral replication after 48 hrs by naphthol blue-black staining-based plaque reduction assay; format: functional, organism-based; outline: as §2
[7] = as §4, with “acyclovir-resistant” for “acyclovir-sensitive”, “29-R” for “KOS”; format: toxicity; settings: Vero cells infected with HSV-1 29-R, read-out: Ratio CC50/IC50; outline: as §3
LNCaP = assay: Cytotoxicity against human LNCAP cells assessed as inhibition of cell viability after 48 hrs by SRB assay; format: functional, cell-based; outline: as §1
Human alphaherpesvirus 2 = assay: Antiviral activity against Herpes simplex virus 2-333 infected in African green monkey Vero cells assessed as inhibition of viral replication after 48 hrs by naphthol blue-black staining-based plaque reduction assay; format: functional, organism-based; settings: Human alphaherpesvirus 2, 333, Vero; outline: as §2
[8] = Cytotoxicity against African green monkey Vero cells assessed as reduction in cell viability after 48 hrs by SRB assay; format: cell-based; settings: chlorocebus sabaeus
Outline: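 Vero cells in MEM with 10% FBS, seeded at 2.5 × 10^4 cells/well. Exposed to a range of concentrations for 48 h at 37 °C, 5% CO2, then sulforhodamine B total-protein staining. CC50 is the concentration reducing viability by 50% versus untreated controls, from nonlinear regression; mean ± SD of three independent experiments.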

NCI-H460 = assay: Cytotoxicity against human H460 cells assessed as inhibition of cell viability after 48 hrs by SRB assay; format: functional, cell-based; settings: NCI-H460, 48 h; outline: as §1
HCT-8 = assay: Cytotoxicity against human HCT8 cells assessed as inhibition of cell viability after 48 hrs by SRB assay; format: functional, cell-based; settings: HCT-8, 48 h; outline: as §1
MRC5 = assay: Cytotoxicity against human MRC5 cells assessed as inhibition of cell viability after 48 hrs by SRB assay; format: cell-based; settings: MRC5, 48 h; outline: as §1
A549 = assay: Cytotoxicity against human A549 cells assessed as inhibition of cell viability after 48 hrs by SRB assay; format: functional, cell-based; settings: A549, 48 h
[9] = Human alphaherpesvirus 1, 29-R, Vero, 48 h, read-out: IC50

SMILES	IC50 [1]	IC50 (PC-3)	IC50 (Human alphaherpesvirus 1 [2])	selectivity ratio at 48 h [3]	selectivity ratio at 48 h [4]	IC50 [5]	IC50 (Human alphaherpesvirus 1 [6]; [9])	selectivity ratio at 48 h [7]	IC50 (LNCaP)	IC50 (Human alphaherpesvirus 2)	CC50 at 48 h [8]	IC50 (NCI-H460)	IC50 (HCT-8)	IC50 (MRC5)	IC50 (A549)	IC50 (Human alphaherpesvirus 1 [6]; vero)
C[C@]12CC[C@H](n3cc(CO[C@H]4O[C@H](CO)[C@@H](O)[C@H](O)[C@@H]4O)nn3)C[C@H]1CC[C@@H]1[C@@H]2CC[C@]2(C)[C@@H](C3=CC(=O)OC3)CC[C@]12O	1.41 µM	0.58 µM	0.55 µM	> 732	> 546	5.47 µM	0.37 µM	> 811	1.66 µM	0.41 µM	> 300 µM	0.24 µM	1.02 µM	0.36 µM	0.58 µM	–
C[C@]12CC[C@H](NC(=O)CN3CCC(c4ccccc4)CC3)C[C@H]1CC[C@@H]1[C@@H]2CC[C@]2(C)[C@@H](C3=CC(=O)OC3)CC[C@]12O	–	0.7 µM	0.44 µM	228	254	6.59 µM	0.2 µM	560	1.72 µM	0.49 µM	112 µM	0.32 µM	0.3 µM	–	1.43 µM	–
C[C@]12CC[C@H](NC(=O)CNc3ccc(Cl)cc3)C[C@H]1CC[C@@H]1[C@@H]2CC[C@]2(C)[C@@H](C3=CC(=O)OC3)CC[C@]12O	–	1.18 µM	1.51 µM	224	208	10.8 µM	1.8 µM	174	1.28 µM	1.4 µM	314 µM	1.14 µM	1.68 µM	–	1.38 µM	–
CC(=O)OC[C@H]1O[C@@H](OCc2cn([C@H]3CC[C@@]4(C)[C@H](CC[C@@H]5[C@@H]4CC[C@]4(C)[C@@H](C6=CC(=O)OC6)CC[C@]54O)C3)nn2)[C@H](OC(C)=O)[C@@H](OC(C)=O)[C@H]1OC(C)=O	–	6.23 µM	–	–	–	–	–	–	11.3 µM	–	216 µM	–	5.91 µM	–	3.94 µM	–
CC(=O)OC[C@H]1O[C@H](O[C@H]2[C@H](OC(C)=O)[C@@H](OC(C)=O)[C@H](OCc3cn([C@H]4CC[C@@]5(C)[C@H](CC[C@@H]6[C@@H]5CC[C@]5(C)[C@@H](C7=CC(=O)OC7)CC[C@]65O)C4)nn3)O[C@@H]2COC(C)=O)[C@H](OC(C)=O)[C@@H](OC(C)=O)[C@@H]1OC(C)=O	–	29.5 µM	26.3 µM	18.5	6.86	–	33.4 µM	5.42	23.8 µM	9.75 µM	181 µM	–	9.51 µM	–	12 µM	–
Nc1nc2c(ncn2COCCO)c(=O)[nH]1 [ACYCLOVIR]	–	–	1.38 µM	> 619	> 1450	–	–	–	–	3.23 µM	> 2000 µM	–	–	–	–	Not Active
C[C@]12CC[C@H](O)C[C@H]1CC[C@@H]1[C@@H]2CC[C@]2(C)[C@@H](C3=CC(=O)OC3)CC[C@]12O [DIGITOXIGENIN]	1.47 µM	2.41 µM	1.09 µM	8.53	25.3	–	1.02 µM	27	3.7 µM	3.23 µM	27.5 µM	0.92 µM	2.48 µM	1.16 µM	1.68 µM	–
CC(=O)O[C@H]1C(=O)[C@@]2(C)[C@H]([C@H](OC(=O)c3ccccc3)[C@]3(O)C[C@H](OC(=O)[C@H](O)[C@@H](NC(=O)c4ccccc4)c4ccccc4)C(C)=C1C3(C)C)[C@]1(OC(C)=O)CO[C@@H]1C[C@@H]2O [PACLITAXEL]	> 200 µM	0.67 µM	–	–	–	–	–	–	21 µM	–	–	0.08 µM	0.17 µM	> 200 µM	0.11 µM	–
